The source made the active and inactive calls. No cut-off for these calls is given here.
Key:
Vasopressin V1a receptor [1] = biological target: Vasopressin V1a receptor (Microtus ochrogaster, UniProt Q9WTV9); test: Displacement of [125I]-LVA from prairie vole vasopressin V1A receptor after 72 hrs
Summary of the method: (§1)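 Prairie vole brain cryosections (20 μm, PFC through NAcc and VP) were thawed, dipped in 0.1% paraformaldehyde in PBS pH 7.4 and rinsed in 50 mM Tris pH 7.4. They were incubated 1 h with 50 pM 125I-LVA plus competitor at 0 or 10−10 to 10−5 M, then washed in Tris/2% MgCl2 pH 7.4. Film exposure was 72 h against 125I standards. Ki came from competition curves; sections from six animals.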

Oxytocin receptor = biological target: T1, Oxytocin receptor (Homo sapiens, UniProt P30559); test: Displacement of [3H]oxytocin from human oxytocin receptor after […] by liquid scintillation counting
T1 sequence (P30559 whole entry): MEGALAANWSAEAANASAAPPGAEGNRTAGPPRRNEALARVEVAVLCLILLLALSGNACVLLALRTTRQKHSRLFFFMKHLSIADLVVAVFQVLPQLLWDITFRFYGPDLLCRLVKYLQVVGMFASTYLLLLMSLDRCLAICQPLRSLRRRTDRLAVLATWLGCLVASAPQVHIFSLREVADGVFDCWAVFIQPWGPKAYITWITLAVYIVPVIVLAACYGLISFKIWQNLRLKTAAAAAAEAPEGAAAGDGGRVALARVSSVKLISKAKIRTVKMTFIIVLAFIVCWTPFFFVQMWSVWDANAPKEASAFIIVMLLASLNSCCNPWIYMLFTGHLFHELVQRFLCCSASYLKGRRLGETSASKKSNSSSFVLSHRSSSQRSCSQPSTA

Vasopressin V1a receptor [2] = biological target: Vasopressin V1a receptor (Homo sapiens, UniProt P37288); test: Displacement of [3H]-AVP from human V1A receptor after […] by liquid scintillation counting
Vasopressin V2 receptor = Vasopressin V2 receptor (Homo sapiens, UniProt P30518); test: Displacement of [3H]-AVP from human vasopressin V2 receptor after […] by liquid scintillation counting
[3] = Octanol-water partition coefficient, log P of the compound at 5 to 10 uCi at pH 7.4 after 3 mins; assay type: physicochemical
Summary of the method: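 About 5–10 μCi radioligand was shaken 3 min in 5 ml 0.1 M sodium phosphate pH 7.4 and 10 ml octanol. 2 ml octanol aliquots were re-partitioned against 2 ml fresh buffer by vortexing 7 min, then centrifuged at 20,000×g for 5 min. 0.5 ml of each layer was gamma-counted, and average counts gave logP7.4.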

[4] = Chemical stability of the compound in 10 % ethanol assessed as remaining radioactivity; assay type: physicochemical
Thyroid gland [5] = test: Drug uptake in iv dosed Sprague-Dawley rat thyroid assessed as per organ after 15 mins; assay type: ADME, organism-based; conditions: in vivo, 0.25 h
Summary of the method: (§2)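 Female Sprague–Dawley rats (180–200 g), fed ad libitum, were anesthetised with im ketamine/xylazine. Radioligand was given iv via tail vein in 0.1–0.2 ml 10% ethanol/saline. Animals were killed at 15, 30, 60 or 120 min and the thyroid was counted by gamma counter with dose standards. Counts were decay-corrected and given as percent injected dose per organ; n = 4, or 3 where noted.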

Thyroid gland [6] = test: Drug uptake in iv dosed Sprague-Dawley rat thyroid assessed as per organ after 30 mins; assay type: ADME, organism-based; conditions: in vivo, 0.5 h; summary of the method: as §2
Thyroid gland [7] = test: Drug uptake in iv dosed Sprague-Dawley rat thyroid assessed as per organ after 60 mins; assay type: ADME, organism-based; conditions: in vivo, 1 h; summary of the method: as §2
Thyroid gland [8] = test: Drug uptake in iv dosed Sprague-Dawley rat thyroid assessed as per organ after 120 mins; assay type: ADME, organism-based; conditions: in vivo, 2 h; summary of the method: as §2
Brain [9] = test: Drug uptake in Sprague-Dawley rat brain at 277 uCi, iv after 45 mins by PET imaging; assay type: ADME, organism-based; conditions: in vivo, 0.75 h
Summary of the method: (§3)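 Female Sprague–Dawley rats got estradiol benzoate 10–12 μg sc in sesame oil daily for 3 days to up-regulate OTR. They were anesthetised with ketamine/xylazine 100/10 mg/kg ip, and 200–300 μCi radioligand was injected via tail vein catheter. MicroPET brain scans began at injection (90 min 18F, 45 min 11C) after a 7 min Co-57 transmission scan. Frames were summed and whole-brain time-activity curves plotted.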

Brain [10] = test: Drug uptake in Sprague-Dawley rat brain at 295 uCi. iv after 5 mins by PET imaging; assay type: ADME, organism-based; conditions: in vivo; summary of the method: as §3
Vasopressin V1b receptor = biological target: T2, Vasopressin V1b receptor (Homo sapiens, UniProt P47901); test: Displacement of [3H]-AVP from human V1b receptor after […] by liquid scintillation counting
T2 sequence (P47901 whole entry): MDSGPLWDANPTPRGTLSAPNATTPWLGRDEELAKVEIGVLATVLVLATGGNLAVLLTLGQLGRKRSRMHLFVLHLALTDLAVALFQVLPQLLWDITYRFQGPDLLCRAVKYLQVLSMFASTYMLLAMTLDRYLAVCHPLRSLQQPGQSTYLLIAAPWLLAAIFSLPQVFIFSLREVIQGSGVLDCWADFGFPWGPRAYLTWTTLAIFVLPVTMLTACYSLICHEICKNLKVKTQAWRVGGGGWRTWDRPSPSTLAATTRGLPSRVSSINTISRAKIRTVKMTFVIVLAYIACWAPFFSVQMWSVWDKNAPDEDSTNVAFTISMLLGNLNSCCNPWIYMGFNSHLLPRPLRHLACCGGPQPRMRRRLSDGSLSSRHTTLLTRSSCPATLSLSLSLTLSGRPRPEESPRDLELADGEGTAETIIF

[11] = biological target: Vasopressin V1a receptor (Microtus ochrogaster) (UniProt Q9WTV9); test: Binding affinity to prairie vole ventral pallidum vasopressin V1A receptor by autoradiography; conditions: tested as the 125I-labelled form; summary of the method: as §1
Vasopressin V1a receptor (Microtus ochrogaster), sequence (Q9WTV9 whole entry, looked up): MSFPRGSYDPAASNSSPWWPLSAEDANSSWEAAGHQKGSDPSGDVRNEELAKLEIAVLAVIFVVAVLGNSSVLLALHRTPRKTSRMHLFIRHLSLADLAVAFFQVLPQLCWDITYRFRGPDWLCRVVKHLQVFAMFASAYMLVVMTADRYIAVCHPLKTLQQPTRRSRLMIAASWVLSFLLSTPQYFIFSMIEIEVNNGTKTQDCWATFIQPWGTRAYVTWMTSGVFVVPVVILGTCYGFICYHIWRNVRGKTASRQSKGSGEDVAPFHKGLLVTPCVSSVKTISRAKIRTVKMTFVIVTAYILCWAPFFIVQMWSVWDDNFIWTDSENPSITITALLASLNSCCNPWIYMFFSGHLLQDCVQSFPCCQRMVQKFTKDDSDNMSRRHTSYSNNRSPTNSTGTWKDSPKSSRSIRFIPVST

Vasopressin V1a receptor (Microtus ochrogaster, UniProt Q9WTV9), sequence (Q9WTV9 whole entry): as the sequence (Q9WTV9 whole entry, looked up) above
Vasopressin V2 receptor, sequence (P30518 whole entry): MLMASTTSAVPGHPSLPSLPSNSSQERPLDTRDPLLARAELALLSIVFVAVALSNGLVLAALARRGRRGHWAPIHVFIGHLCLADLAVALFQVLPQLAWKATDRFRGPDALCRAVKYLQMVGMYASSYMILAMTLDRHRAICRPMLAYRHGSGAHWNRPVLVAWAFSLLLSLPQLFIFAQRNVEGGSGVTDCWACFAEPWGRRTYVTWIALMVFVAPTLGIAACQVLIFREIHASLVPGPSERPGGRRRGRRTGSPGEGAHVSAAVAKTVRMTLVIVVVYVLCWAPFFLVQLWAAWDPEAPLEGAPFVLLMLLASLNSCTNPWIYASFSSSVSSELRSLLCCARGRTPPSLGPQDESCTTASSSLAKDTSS
Vasopressin V1a receptor (Homo sapiens, UniProt P37288), sequence (P37288 whole entry): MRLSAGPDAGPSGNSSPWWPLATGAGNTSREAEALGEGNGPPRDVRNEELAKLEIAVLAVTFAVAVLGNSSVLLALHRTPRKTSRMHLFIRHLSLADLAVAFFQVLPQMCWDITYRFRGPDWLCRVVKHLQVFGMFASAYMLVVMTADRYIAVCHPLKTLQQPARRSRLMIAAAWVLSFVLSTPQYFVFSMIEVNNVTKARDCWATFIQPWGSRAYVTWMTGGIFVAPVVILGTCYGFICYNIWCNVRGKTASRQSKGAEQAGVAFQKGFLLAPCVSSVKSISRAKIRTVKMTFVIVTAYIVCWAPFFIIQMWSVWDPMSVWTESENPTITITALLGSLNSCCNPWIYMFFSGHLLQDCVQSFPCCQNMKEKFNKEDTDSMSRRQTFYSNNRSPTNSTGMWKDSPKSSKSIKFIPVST

Compound | Ki (Vasopressin V1a receptor [1]) | Ki (Oxytocin receptor) | Ki (Vasopressin V1a receptor [2]) | Ki (Vasopressin V2 receptor) | logD at 0.05 h [3] | other results
CS(=O)(=O)N1CCC(Oc2ccc(CC(=O)N3CCC(N4C(=O)CCc5ccccc54)CC3)c(OC/C=C/I)c2)CC1 | 1.7 nM | 10 nM | 790 nM | 1400 nM | 2.36 | –
CS(=O)(=O)N1CCC(Oc2ccc(CC(=O)N3CCC(N4C(=O)CCc5ccccc54)CC3)c(OC/C=C/[125I])c2)CC1 | – | – | – | – | – | Stability [4]: 15%; Drug uptake (Thyroid gland [5]): 0.19 %ID; Drug uptake (Thyroid gland [6]): 0.53 %ID; Drug uptake (Thyroid gland [7]): 0.81 %ID; Drug uptake (Thyroid gland [8]): 1.05 %ID
CS(=O)(=O)N1CCC(Oc2ccc(CC(=O)N3CCC(N4C(=O)CCc5ccccc54)CC3)c(OCCF)c2)CC1 | 9.4 nM | 16 nM | 8700 nM | 1800 nM | 2.02 | –
CS(=O)(=O)N1CCC(Oc2ccc(CC(=O)N3CCC(N4C(=O)CCc5ccccc54)CC3)c(OC/C=C\[125I])c2)CC1 | – | – | – | – | – | Stability [4]: 15%; Drug uptake (Thyroid gland [5]): 0.05 %ID; Drug uptake (Thyroid gland [6]): 0.2 %ID; Drug uptake (Thyroid gland [7]): 0.32 %ID; Drug uptake (Thyroid gland [8]): 0.67 %ID
CS(=O)(=O)N1CCC(Oc2ccc(CC(=O)N3CCC(N4C(=O)CCc5ccccc54)CC3)c(O[11CH3])c2)CC1 | – | – | – | – | – | Drug uptake (Brain [9]): Not Active
COc1cc(OC2CCN(S(C)(=O)=O)CC2)ccc1CC(=O)N1CCC(N2C(=O)CCc3ccccc32)CC1 | 78 nM | 28 nM | 4800 nM | 3700 nM | 2.25 | –
CS(=O)(=O)N1CCC(Oc2ccc(CC(=O)N3CCC(N4C(=O)CCc5ccccc54)CC3)c(OCC[18F])c2)CC1 | – | – | – | – | – | Drug uptake (Brain [10]): Active
CS(=O)(=O)N1CCC(Oc2ccc(CC(=O)N3CCC(N4C(=O)CCc5ccccc54)CC3)c(O)c2)CC1 | – | 78 nM | – | – | – | –
CS(=O)(=O)N1CCC(Oc2ccc(CC(=O)N3CCC(N4C(=O)CCc5ccccc54)CC3)c(OC/C=C\I)c2)CC1 | 16 nM | 5.7 nM | 530 nM | 580 nM | 2.18 | Ki (Vasopressin V1b receptor): 9600 nM; Activity [11]: Active
